Source: ChEMBL document CHEMBL2406916, “7-Hydroxy-(E)-3-phenylmethylene-chroman-4-one analogues as efflux pump inhibitors against Mycobacterium smegmatis mc² 155” (2013)
Converted amounts (≈) assume the structure as drawn. The source made the active and inactive calls. The calls are words filed in the database; no cut-off is given here.

Key:
[1] = test system: Mycolicibacterium smegmatis; assay: Antimicrobial activity against Mycobacterium smegmatis MC2 155 ATCC 700084 at 40 mg/L after 72 hrs by MTT assay in presence of EtBr; format: functional
[2] = test system: Mycolicibacterium smegmatis; assay: Antimicrobial activity against Mycobacterium smegmatis MC2 155 ATCC 700084 at 80 mg/L after 72 hrs by MTT assay in presence of EtBr; format: functional
[3] = test system: Mycolicibacterium smegmatis; assay: Antimicrobial activity against Mycobacterium smegmatis MC2 155 ATCC 700084 after 72 hrs by MTT assay; format: functional; conditions: MC2 155 ATCC 700084, 72 h
[4] = test system: Mycolicibacterium smegmatis; assay: Antimicrobial activity against Mycobacterium smegmatis MC2 155 ATCC 700084 at 62.5 mg/L after 72 hrs by MTT assay in presence of EtBr; format: functional
[5] = test system: Mycolicibacterium smegmatis; assay: Antimicrobial activity against Mycobacterium smegmatis MC2 155 ATCC 700084 at 125 mg/L after 72 hrs by MTT assay in presence of EtBr; format: functional
[6] = test system: Mycolicibacterium smegmatis MC2 155; assay: Inhibition of multidrug resistance efflux pump in Mycobacterium smegmatis MC2 155 ATCC 700084 assessed as reduction in EtBr MIC at 125 mg/L by MTT assay relative to control
[7] = test system: Mycolicibacterium smegmatis MC2 155; assay: Inhibition of multidrug resistance efflux pump in Mycobacterium smegmatis MC2 155 ATCC 700084 assessed as reduction in EtBr MIC at 62.5 mg/L by MTT assay relative to control
[8] = test system: Mycolicibacterium smegmatis MC2 155; assay: Inhibition of multidrug resistance efflux pump in Mycobacterium smegmatis MC2 155 ATCC 700084 assessed as EtBr accumulation at half concentration of MIC measured every 3 mins interval for 45 mins by fluorometric method
In short: (§1)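 Cells are grown in 7H9/OADC at 37 °C to OD600 0.8, then pelleted and exposed to EtBr with test compound. Verapamil, reserpine, CCCP and DMSO serve as controls. EtBr fluorescence (excitation 530 nm, emission 600 nm) is read every 3 min for 45 min in a microplate spectrofluorimeter. Test concentrations are fractions (1/2, 1/4, 1/8) of each compound's MIC.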

[9] = test system: Mycolicibacterium smegmatis; assay: Antimicrobial activity against Mycobacterium smegmatis MC2 155 ATCC 700084 at 31.2 mg/L after 72 hrs by MTT assay in presence of EtBr; format: functional
[10] = test system: Mycolicibacterium smegmatis MC2 155; assay: Inhibition of multidrug resistance efflux pump in Mycobacterium smegmatis MC2 155 ATCC 700084 assessed as reduction in EtBr MIC at 31.2 mg/L by MTT assay relative to control
[11] = test system: Mycolicibacterium smegmatis; assay: Antimicrobial activity against Mycobacterium smegmatis MC2 155 ATCC 700084 at 16 mg/L after 72 hrs by MTT assay in presence of EtBr; format: functional
[12] = test system: Mycolicibacterium smegmatis MC2 155; assay: Inhibition of multidrug resistance efflux pump in Mycobacterium smegmatis MC2 155 ATCC 700084 assessed as reduction in EtBr MIC at 16 mg/L by MTT assay relative to control
[13] = test system: Mycolicibacterium smegmatis MC2 155; assay: Inhibition of multidrug resistance efflux pump in Mycobacterium smegmatis MC2 155 ATCC 700084 assessed as EtBr accumulation at 12.5 mg/L measured every 3 mins interval for 45 mins by fluorometric method; in short: as §1
[14] = test system: Mycolicibacterium smegmatis MC2 155; assay: Inhibition of multidrug resistance efflux pump in Mycobacterium smegmatis MC2 155 ATCC 700084 assessed as reduction in EtBr MIC at 250 mg/L by MTT assay relative to control
[15] = test system: Mycolicibacterium smegmatis MC2 155; assay: Inhibition of multidrug resistance efflux pump in Mycobacterium smegmatis MC2 155 ATCC 700084 assessed as EtBr accumulation at 31.5 mg/L measured every 3 mins interval for 45 mins by fluorometric method; in short: as §1
[16] = test system: Mycolicibacterium smegmatis MC2 155; assay: Inhibition of multidrug resistance efflux pump in Mycobacterium smegmatis MC2 155 ATCC 700084 assessed as EtBr accumulation at 31.5 mg/L measured every 3 mins interval for 45 mins by spectrofluorometric method; in short: as §1
[17] = test system: Mycolicibacterium smegmatis MC2 155; assay: Inhibition of multidrug resistance efflux pump in Mycobacterium smegmatis MC2 155 ATCC 700084 assessed as EtBr accumulation at 128 mg/L measured every 3 mins interval for 45 mins by fluorometric method; in short: as §1

For `COc1ccc(CCN(C)CCCC(C#N)(c2ccc(OC)c(OC)c2)C(C)C)cc1OC` (stereo not drawn), the “fractional inhibitory concentration index (FICI)” value [1] was 0.63, the “fractional inhibitory concentration index (FICI)” value [2] was 0.552 and the MIC [3] was 300 µg/mL (≈ 660 µM).

With `O=C1/C(=C/c2ccc(O)cc2)COc2cc(O)ccc21` the “fractional inhibitory concentration index (FICI)” value [4] was 0.37, the MIC [3] was 250 µg/mL (≈ 932 µM) and the “fractional inhibitory concentration index (FICI)” value [5] was 0.56. For the same molecule, the fold change (FC) [6] was 16, the fold change (FC) [7] was 8 and the Activity [8] was “Active”.

For `CC[n+]1c(-c2ccccc2)c2cc(N)ccc2c2ccc(N)cc21.[Br-]` [HOMIDIUM BROMIDE], the MIC [3] was 16 µg/mL.

With `O=C1/C(=C/c2ccccc2Br)COc2cc(O)ccc21` the “fractional inhibitory concentration index (FICI)” value [4] was 1, the MIC [3] was 125 µg/mL (≈ 377 µM) and the fold change (FC) [7] was 2.

With `O=C1/C(=C/c2ccc(F)cc2)COc2cc(O)ccc21` the MIC [3] was 250 µg/mL (≈ 925 µM), the “fractional inhibitory concentration index (FICI)” value [5] was 0.75 and the fold change (FC) [6] was 4. The Activity [8] was “Active”.

In the case of `O=C1/C(=C/c2ccc(C(F)(F)F)cc2)COc2cc(O)ccc21`, the MIC [3] is reported as 250 µg/mL (≈ 781 µM), the “fractional inhibitory concentration index (FICI)” value [5] is reported as 0.75 and the fold change (FC) [6] is reported as 4.

With `COc1ccc(/C=C2\COc3cc(O)ccc3C2=O)cc1` [BONDUCELLIN] the “fractional inhibitory concentration index (FICI)” value [4] was 0.62, the “fractional inhibitory concentration index (FICI)” value [9] was 0.5 and the MIC [3] was 125 µg/mL (≈ 443 µM). For the same molecule, the fold change (FC) [10] was 4, the fold change (FC) [7] was 8 and the Activity [8] was “Active”.

`O=C1/C(=C/c2cccc(F)c2)COc2cc(O)ccc21` was tested, and the MIC [3] was 250 µg/mL (≈ 925 µM), the “fractional inhibitory concentration index (FICI)” value [5] was 0.75 and the fold change (FC) [6] was 4. The Activity [8] was “Active”.

With `C=CCOc1ccccc1/C=C1\COc2cc(O)ccc2C1=O` the MIC [3] was 500 µg/mL (≈ 1620 µM), the “fractional inhibitory concentration index (FICI)” value [5] was 0.75 and the fold change (FC) [6] was 2.

With `N#CC(C#N)=NNc1cccc(Cl)c1` [CARBONYL CYANIDE M-CHLOROPHENYLHYDRAZONE] the “fractional inhibitory concentration index (FICI)” value [11] was 1.14, the fold change (FC) [12] was 2 and the Activity [13] was “Active”. For the same molecule, the MIC [3] was 25 µg/mL (≈ 122 µM).

With `O=C1/C(=C/c2ccccc2Cl)COc2cc(O)ccc21` the “fractional inhibitory concentration index (FICI)” value [4] was 1, the MIC [3] was 125 µg/mL (≈ 436 µM) and the fold change (FC) [7] was 2.

In the case of `O=C1/C(=C/c2cccc(Cl)c2)COc2cc(O)ccc21`, the MIC [3] is reported as 250 µg/mL (≈ 872 µM), the “fractional inhibitory concentration index (FICI)” value [5] is reported as 1 and the fold change (FC) [6] is reported as 2.

For `COc1ccccc1/C=C1\COc2cc(O)ccc2C1=O`, the MIC [3] was 250 µg/mL (≈ 886 µM), the “fractional inhibitory concentration index (FICI)” value [5] was 0.75 and the fold change (FC) [6] was 4. The Activity [8] was “Active”.

`COc1ccc(/C=C2\COc3cc(O)cc(O)c3C2=O)cc1` showed a fold change (FC) [14] of 4 and a fold change (FC) [7] of 2.

In the case of `O=C1/C(=C/c2ccccc2)COc2cc(O)ccc21`, the “fractional inhibitory concentration index (FICI)” value [4] is reported as 0.37, the MIC [3] is reported as 500 µg/mL (≈ 1980 µM) and the “fractional inhibitory concentration index (FICI)” value [5] is reported as 0.37. The fold change (FC) [6] was 8, the fold change (FC) [7] was 4 and the Activity [8] was “Active”.

`C=CCOc1ccc(/C=C2\COc3cc(O)ccc3C2=O)cc1` was tested, and the MIC [3] was 250 µg/mL (≈ 811 µM), the “fractional inhibitory concentration index (FICI)” value [5] was 0.75 and the fold change (FC) [6] was 2.

In the case of `C=CCOc1cccc(/C=C2\COc3cc(O)ccc3C2=O)c1`, the “fractional inhibitory concentration index (FICI)” value [4] is reported as 0.5, the MIC [3] is reported as 250 µg/mL (≈ 811 µM) and the “fractional inhibitory concentration index (FICI)” value [5] is reported as 0.62. The Activity [15] was “Active”, the fold change (FC) [6] was 8 and the fold change (FC) [7] was 4. For the same molecule, the Activity [8] was “Active” and the Activity [16] was “Active”.

For `O=C1/C(=C/c2ccccc2F)COc2cc(O)ccc21`, the “fractional inhibitory concentration index (FICI)” value [4] was 0.75, the MIC [3] was 125 µg/mL (≈ 463 µM) and the Activity [15] was “Active”. For the same molecule, the fold change (FC) [7] was 4, the Activity [8] was “Active” and the Activity [16] was “Active”.

In the case of `COc1cccc(/C=C2\COc3cc(O)ccc3C2=O)c1`, the MIC [3] is reported as 500 µg/mL (≈ 1770 µM), the “fractional inhibitory concentration index (FICI)” value [5] is reported as 0.75 and the fold change (FC) [6] is reported as 2.

`O=C1/C(=C/c2ccc(Cl)cc2)COc2cc(O)ccc21` was tested, and the MIC [3] was 250 µg/mL (≈ 872 µM), the “fractional inhibitory concentration index (FICI)” value [5] was 0.75 and the fold change (FC) [6] was 4. The Activity [8] was “Active”.

With `O=C1/C(=C/c2cccc(Br)c2)COc2cc(O)ccc21` the MIC [3] was 500 µg/mL (≈ 1510 µM), the “fractional inhibitory concentration index (FICI)” value [5] was 0.75 and the fold change (FC) [6] was 2.

`COC(=O)[C@H]1[C@H]2C[C@@H]3c4[nH]c5cc(OC)ccc5c4CCN3C[C@H]2C[C@@H](OC(=O)c2cc(OC)c(OC)c(OC)c2)[C@@H]1OC` [RESERPINE] was tested, and the “fractional inhibitory concentration index (FICI)” value [1] was 0.4, the MIC [3] was 256 µg/mL (≈ 421 µM) and the Activity [17] was “Active”.

With `COc1ccc(/C=C2\COc3c(ccc(O)c3O)C2=O)cc1` [INTRICATINOL] the “fractional inhibitory concentration index (FICI)” value [4] was 1, the MIC [3] was 125 µg/mL (≈ 419 µM) and the fold change (FC) [7] was 2.

In the case of `O=C1/C(=C/c2cccc(O)c2)COc2cc(O)ccc21`, the MIC [3] is reported as 500 µg/mL (≈ 1860 µM), the “fractional inhibitory concentration index (FICI)” value [5] is reported as 0.5 and the fold change (FC) [6] is reported as 4. The Activity [8] was “Active”.

`O=C1/C(=C/c2ccc(Br)cc2)COc2cc(O)ccc21` was tested, and the MIC [3] was 500 µg/mL (≈ 1510 µM), the “fractional inhibitory concentration index (FICI)” value [5] was 0.75 and the fold change (FC) [6] was 2.

For `COc1ccc(/C=C2\COc3c(ccc(O)c3OC)C2=O)cc1` [E-8-METHOXYBONDUCELLIN], the “fractional inhibitory concentration index (FICI)” value [4] was 1, the MIC [3] was 125 µg/mL (≈ 400 µM) and the fold change (FC) [7] was 2.
